According to ChEMBL document CHEMBL2021809, “Synthesis, biological evaluation and molecular modeling study of pyrazole and pyrazoline derivatives as selective COX-2 inhibitors and anti-inflammatory agents. Part 2” (Bioorg Med Chem, 2012):

How the values were obtained:
[1] = tested on: Rattus norvegicus; test: Antiinflammatory activity in ip dosed rat assessed as inhibition of carrageenan-induced foot paw edema measured after 2 hrs; format: functional
[2] = tested on: Rattus norvegicus; test: Antiinflammatory activity in rat assessed as inhibition of carrageenan-induced foot paw edema at 100 mg/kg, ip measured after 2 hrs; format: functional; details: route intraperitoneal
In short: (§1)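 Edema was induced in the rat paw with carrageenan. The read-out was percent reduction of edema at 2 h for each single dose. Test doses were 100 and 200 mg/kg. The reference agent was given at 50 and 100 mg/kg ip.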

[3] = target: T1, Prostaglandin G/H synthase 1 (Ovis aries, UniProt P05979); test: Inhibition of ovine COX1 by enzyme immuno assay
T1 sequence (P05979 whole entry): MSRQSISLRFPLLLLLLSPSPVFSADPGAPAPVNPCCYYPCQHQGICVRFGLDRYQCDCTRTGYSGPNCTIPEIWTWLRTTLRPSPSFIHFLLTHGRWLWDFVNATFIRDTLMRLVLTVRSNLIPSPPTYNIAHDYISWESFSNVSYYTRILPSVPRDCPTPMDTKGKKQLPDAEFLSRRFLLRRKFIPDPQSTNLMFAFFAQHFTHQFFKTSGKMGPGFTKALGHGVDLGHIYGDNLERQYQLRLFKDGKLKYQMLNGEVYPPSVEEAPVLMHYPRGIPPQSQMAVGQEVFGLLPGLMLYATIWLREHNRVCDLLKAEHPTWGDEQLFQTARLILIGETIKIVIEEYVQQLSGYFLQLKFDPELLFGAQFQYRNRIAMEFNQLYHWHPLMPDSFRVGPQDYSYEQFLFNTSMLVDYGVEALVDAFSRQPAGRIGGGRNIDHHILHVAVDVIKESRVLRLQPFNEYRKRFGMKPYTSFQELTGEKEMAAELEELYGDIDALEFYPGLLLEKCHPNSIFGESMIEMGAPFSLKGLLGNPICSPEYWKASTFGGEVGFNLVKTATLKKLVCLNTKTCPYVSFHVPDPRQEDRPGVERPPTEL

[4] = tested on: Rattus norvegicus; test: Antiinflammatory activity in rat assessed as inhibition of carrageenan-induced foot paw edema at 200 mg/kg, ip measured after 2 hrs; format: functional; details: route intraperitoneal; in short: as §1
[5] = tested on: Rattus norvegicus; test: Antiinflammatory activity in rat assessed as inhibition of carrageenan-induced foot paw edema at 50 mg/kg, ip measured after 2 hrs; format: functional; details: route intraperitoneal; in short: as §1

IC50 [3] [µM]	SMILES	ED50 [1] [µmol/kg]	inhibition in vivo at 100 mg/kg [2] [%]	inhibition in vivo at 200 mg/kg [4] [%]	inhibition in vivo at 50 mg/kg [5] [%]
> 50	COc1ccc(/C=C(/C(=O)c2ccc(Cl)cc2)C(=O)C(F)(F)F)cc1	528	26.3	52.4	
> 50	FC(F)(F)c1nn(-c2ccccc2)c(-c2ccc(Cl)cc2)c1/C=N/c1ccc(Br)cc1	335	25.2	61.1	
> 50	COc1ccc(/C=C2\C(c3ccc(Cl)cc3)=NN=C2C(F)(F)F)cc1	405	33.4	69.1	
> 50	FC(F)(F)c1nn(-c2ccccc2)c(-c2ccc(Cl)cc2)c1/C=N/c1ccccc1Cl				
> 50	COc1ccc(/C=C(/C(=O)c2ccc(Cl)cc2)C(=O)C(F)(F)F)cc1OC	321	38.7	80.2	
> 50	FC(F)(F)c1[nH]nc(-c2ccc(Cl)cc2)c1Cc1ccccc1				
> 50	Cc1ccc(C2=NNC3(C2)C(=O)Nc2ccc(F)cc23)cc1 (centres undefined)				
> 50	O=C(/C(=C/c1cccc([N+](=O)[O-])c1)C(=O)C(F)(F)F)c1ccc(Cl)cc1	343	37.9	80	
> 50	O=[N+]([O-])c1cccc(/C=C2\C(c3ccc(Cl)cc3)=NN=C2C(F)(F)F)c1	318	37.6	84.5	
> 50	FC(F)(F)C1=NN=C(c2ccc(Cl)cc2)/C1=C\c1ccco1				
> 50	O=[N+]([O-])c1ccc(/N=C/c2c(C(F)(F)F)nn(-c3ccccc3)c2-c2ccc(Cl)cc2)cc1	243	43.7	86.7	
> 50	Oc1ccccc1/C=C1\C(c2ccc(Cl)cc2)=NN=C1C(F)(F)F				
> 50	N#CC(C#N)=Cc1c(C(F)(F)F)nn(-c2ccccc2)c1-c1ccc(Cl)cc1				
> 50	COc1ccc(/C=C2\C(c3ccc(Cl)cc3)=NN=C2C(F)(F)F)cc1OC	298	42	88.7	
> 50	O=C(/C(=C/c1ccccc1O)C(=O)C(F)(F)F)c1ccc(Cl)cc1				
> 50	O=C(/C(=C/c1ccco1)C(=O)C(F)(F)F)c1ccc(Cl)cc1				
> 50	Oc1ccc(/C=C2\C(c3ccc(Cl)cc3)=NN=C2C(F)(F)F)cc1	370	35.3	81.4	
> 50	FC(F)(F)c1cc(/N=C/c2c(C(F)(F)F)nn(-c3ccccc3)c2-c2ccc(Cl)cc2)cc(C(F)(F)F)c1	170	52	89.3	
	Cc1ccc(-c2cc(C(F)(F)F)nn2-c2ccc(S(N)(=O)=O)cc2)cc1 [CELECOXIB]	185	83		57
> 50	O=C(/C(=C/c1ccc(O)cc1)C(=O)C(F)(F)F)c1ccc(Cl)cc1	366	39.2	78.9	
> 50	O=C1Nc2ccc(F)cc2C12CC(c1ccc(Br)cc1)=NN2 (centres undefined)				
	O=C(O)Cc1ccccc1Nc1c(Cl)cccc1Cl [DICLOFENAC SODIUM]	198	87.3		48.7
